What was measured:
Rattus norvegicus [1] = test: In vivo dopaminergic activity was assessed by measuring the decrease of DA […] levels in rat brain at dose 0.25 umol/kg; type: functional; set-up: scale not given: the % may be the effect or the level left
How it was run: (§1)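 Female Wistar-derived rats (160–220 g) given drug ip in saline with 0.1% sodium bisulfite. Killed by decapitation 40 min later. Striata dissected, frozen on dry ice, stored at -80 °C, then homogenized in 0.1 M perchloric acid and centrifuged. DA, HVA and DOPAC in the supernatant measured by Sephadex G10 cleanup and reverse-phase HPLC with amperometric detection, compared against controls.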

Rattus norvegicus [2] = test: In vivo dopaminergic activity was assessed by measuring the decrease of DA […] levels in rat brain at dose 0.5 umol/kg; type: functional; set-up: scale not given: the % may be the effect or the level left; how it was run: as §1
Rattus norvegicus [3] = test: In vivo dopaminergic activity was assessed by measuring the decrease of DA metabolite (HVA) levels in rat brain at dose 0.25 umol/kg; type: functional; set-up: scale not given: the % may be the effect or the level left; how it was run: as §1
Dopamine receptor [4] = test: Inhibitory activity against [3H]NPA binding (0.45) to dopamine receptors in striata of female wistar rats; type: protein assay
How it was run: (§2)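 Rat striatal membranes prepared in 15 mM Tris-HCl with 1 mM EDTA and 0.01% ascorbate, pH 7.5, washed by repeated 35000g spins. Incubated in triplicate for 30 min at 25 °C with 0.46 nM [³H]NPA and competitor over 10⁻¹¹–10⁻⁵ M. Nonspecific binding defined with 10⁻⁶ M (+)-butaclamol. Bound label collected on GF/B filters and counted by scintillation. IC50 from log-probit analysis of at least three determinations.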

Rattus norvegicus [5] = test: In vivo dopaminergic activity was assessed by measuring the decrease of DA metabolite (HVA) levels in rat brain at dose 0.5 umol/kg; type: functional; set-up: scale not given: the % may be the effect or the level left; how it was run: as §1
Rattus norvegicus [6] = test: In vivo dopaminergic activity was assessed by measuring the decrease of DA metabolite (DOPAC) levels in rat brain at dose 0.5 umol/kg; type: functional; set-up: scale not given: the % may be the effect or the level left; how it was run: as §1
Rattus norvegicus [7] = test: In vivo dopaminergic activity was assessed by measuring the decrease of DA metabolite (DOPAC) levels in rat brain at dose 0.25 umol/kg; type: functional; set-up: scale not given: the % may be the effect or the level left; how it was run: as §1
Dopamine receptor [8] = test: Inhibitory activity against [3H]NPA binding (0.45) to dopamine receptor in striata of female wistar rats; type: protein assay; how it was run: as §2
Rattus norvegicus [9] = test: In vivo dopaminergic activity was assessed by measuring the decrease of DA metabolite (DOPAC) levels in rat brain at dose 10 umol/kg; type: functional; set-up: scale not given: the % may be the effect or the level left; how it was run: as §1
Rattus norvegicus [10] = test: In vivo dopaminergic activity was assessed by scoring stereotyped behavior in rats at dose 0.5 umol/kg; type: functional
How it was run: (§3)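 Rats dosed ip with drug in saline containing 0.1% sodium bisulfite. Stereotyped behaviour scored over 30 min after injection by a published rating method.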

Rattus norvegicus [11] = test: In vivo dopaminergic activity was assessed by measuring the decrease of DA […] levels in rat brain at dose 10 umol/kg; type: functional; set-up: scale not given: the % may be the effect or the level left; how it was run: as §1
Rattus norvegicus [12] = test: In vivo dopaminergic activity was assessed by measuring the decrease of DA […] levels in rat brain at dose 5 umol/kg; type: functional; set-up: scale not given: the % may be the effect or the level left; how it was run: as §1
Rattus norvegicus [13] = test: In vivo dopaminergic activity was assessed by scoring stereotyped behavior in rats at dose 10 umol/kg; type: functional; how it was run: as §3
Rattus norvegicus [14] = test: In vivo dopaminergic activity was assessed by scoring stereotyped behavior in rats at dose 5 umol/kg; type: functional; how it was run: as §3
Rattus norvegicus [15] = test: In vivo dopaminergic activity was assessed by measuring the decrease of DA metabolite (DOPAC) levels in rat brain at dose 5 umol/kg; type: functional; set-up: scale not given: the % may be the effect or the level left; how it was run: as §1
Rattus norvegicus [16] = test: In vivo dopaminergic activity was assessed by measuring the decrease of DA metabolite (HVA) levels in rat brain at dose 10 umol/kg; type: functional; set-up: scale not given: the % may be the effect or the level left; how it was run: as §1
Rattus norvegicus [17] = test: In vivo dopaminergic activity was assessed by measuring the decrease of DA metabolite (HVA) levels in rat brain at dose 5 umol/kg; type: functional; set-up: scale not given: the % may be the effect or the level left; how it was run: as §1
Rattus norvegicus [18] = test: In vivo dopaminergic activity was assessed by scoring stereotyped behavior in rats at dose 0.25 umol/kg; type: functional; how it was run: as §3

SMILES	Control (Rattus norvegicus [1]) [%]	Control (Rattus norvegicus [2]) [%]	Control (Rattus norvegicus [3]) [%]	IC50 (Dopamine receptor [4]) [nM]	Control (Rattus norvegicus [5]) [%]	Control (Rattus norvegicus [6]) [%]	Control (Rattus norvegicus [7]) [%]	IC50 (Dopamine receptor [8]) [nM]	Control (Rattus norvegicus [9]) [%]	Stereotypy score (Rattus norvegicus [10])	Control (Rattus norvegicus [11]) [%]	Control (Rattus norvegicus [12]) [%]	Stereotypy score (Rattus norvegicus [13])	Stereotypy score (Rattus norvegicus [14])	Control (Rattus norvegicus [15]) [%]	Control (Rattus norvegicus [16]) [%]	Control (Rattus norvegicus [17]) [%]	Stereotypy score (Rattus norvegicus [18])
CCCN(CCC)C1CCc2c(ccc(O)c2O)C1 (racemic)	103	114.9	36.2	4	47.6	58.5	61	–	–	–	–	–	–	–	–	–	–	–
CCCN(CCC)C1CCc2c(ccc(O)c2O)C1 (single isomer, unassigned; (+))	–	109.4	–	–	86.5	93.3	–	400	<60.1	0	<125.8	115	3	3	68.9	<41.2	<48.6	–
CCCN(CCC)C1CCc2c(ccc(O)c2O)C1 (single isomer, unassigned; (-))	98.4	114.2	<42.5	–	<42.6	<58	<53.7	2.5	–	4	–	–	–	–	–	–	–	4

Reference: ChEMBL document CHEMBL1123002, “Resolution of 5,6-dihydroxy-2-(N,N-di-n-propylamino)tetralin in relation to the structural and stereochemical requirements for centrally acting dopamine agonists” (J Med Chem, 1985)
